Reference: ChEMBL document CHEMBL4138101, “Rhodium-catalyzed C-H bond activation for the synthesis of quinonoid compounds: Significant Anti-Trypanosoma cruzi activities and electrochemical studies of functionalized quinones” (Eur J Med Chem, 2017)
One block for each compound: values may come before it.

Key:
Trypanosoma cruzi [1] = test: Antitrypanosomal activity against bloodstream forms of Trypanosoma cruzi Y isolated from parasite infected Albino Swiss mouse assessed as induction of parasite lysis incubated for 24 hrs by Neubauer chamber based cell counting method; format: functional, organism-based
Outline: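 Bloodstream trypomastigotes were taken from infected mice at peak parasitemia by differential centrifugation and resuspended at 10x10^6 cells/mL in DMES medium. They were mixed 1:1 with compound at twice the final concentration, with DMSO final ≤0.1%, and incubated at 37°C for 24 h. Benznidazole was the control. Counts were made in a Neubauer chamber, giving IC50/24 h as the concentration causing 50% parasite lysis.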

[2] = Cytotoxicity against Swiss albino mouse peritoneal macrophages after 24 hrs by PrestoBlue dye based assay; format: cell-based, Peritoneal macrophage; settings: read-out: LC50
[3] = Selectivity index, ratio of LC50 for cytotoxicity against Swiss albino mouse peritoneal macrophages to IC50 for Antitrypanosomal activity against bloodstream forms of Trypanosoma cruzi Y isolated from parasite infected Albino Swiss mouse; format: toxicity; settings: read-out: Ratio LC50/IC50
Trypanosoma cruzi [4] = test: Potency index, ratio of juglone IC50 to compound IC50 for antitrypanosomal activity against bloodstream forms of Trypanosoma cruzi Y isolated from parasite infected Albino Swiss mouse; format: functional

IC50 (Trypanosoma cruzi [1]): 1.02 µM
Structure (SMILES): COc1cccc2c1C(=O)C=CC2=O

IC50 (Trypanosoma cruzi [1]): 0.16 µM
Structure (SMILES): CC(=O)Oc1cccc2c1C(=O)C=CC2=O

Structure (SMILES): CC(C)(C)C1=CC(=O)C(Br)=CC1=O
IC50 (Trypanosoma cruzi [1]): 14.1 µM
CC50 at 24 h [2]: 42.3 µM
selectivity ratio [3]: 3

Structure (SMILES): COC1=C(I)C(=O)C(I)=C(OC)C1=O
IC50 (Trypanosoma cruzi [1]): 1.94 µM
CC50 at 24 h [2]: 27.7 µM

Structure (SMILES): O=C1C=CC(=O)C([Se]c2ccccc2)=C1
IC50 (Trypanosoma cruzi [1]): 16 µM
CC50 at 24 h [2]: 13.8 µM
selectivity ratio [3]: 0.86

Structure (SMILES): Nc1c(I)ccc2c1C(=O)C=CC2=O
IC50 (Trypanosoma cruzi [1]): 0.56 µM
CC50 at 24 h [2]: 13.1 µM
selectivity ratio [3]: 23.4

Structure (SMILES): COc1ccc2c(c1I)C(=O)C=CC2=O
IC50 (Trypanosoma cruzi [1]): 1.17 µM
CC50 at 24 h [2]: 14.2 µM
selectivity ratio [3]: 12.1

Structure (SMILES): O=C1C=C(I)C(=O)c2ccccc21
IC50 (Trypanosoma cruzi [1]): 1.79 µM
CC50 at 24 h [2]: 14.7 µM
selectivity ratio [3]: 8.2

Structure (SMILES): CC1=CC(=O)c2c(ccc(I)c2O)C1=O
IC50 (Trypanosoma cruzi [1]): 0.99 µM
CC50 at 24 h [2]: 15.7 µM
selectivity ratio [3]: 15.8

Structure (SMILES): O=C1C=CC(=O)c2c(O)c(I)cc(I)c21
IC50 (Trypanosoma cruzi [1]): 24.8 µM
CC50 at 24 h [2]: > 100 µM
selectivity ratio [3]: > 5.1

Structure (SMILES): O=C1C=CC(=O)c2c(C#Cc3ccccc3)cccc21
IC50 (Trypanosoma cruzi [1]): 2.2 µM
CC50 at 24 h [2]: 12.5 µM
selectivity ratio [3]: 5.7

Structure (SMILES): O=C1C=C(Br)C(=O)C(Cl)=C1Cl
IC50 (Trypanosoma cruzi [1]): 15.4 µM
CC50 at 24 h [2]: > 100 µM
selectivity ratio [3]: > 6.5

Structure (SMILES): Cc1cc(I)c2c(c1)C(=O)C=CC2=O
IC50 (Trypanosoma cruzi [1]): 0.49 µM
CC50 at 24 h [2]: 12.1 µM
selectivity ratio [3]: 24.7

Structure (SMILES): O=C1C=CC(=O)c2c(I)ccc(I)c21
IC50 (Trypanosoma cruzi [1]): 0.22 µM
CC50 at 24 h [2]: 12.9 µM

Structure (SMILES): CCOC(=O)/C=C/c1cccc2c1C(=O)C=CC2=O
IC50 (Trypanosoma cruzi [1]): 6.03 µM
CC50 at 24 h [2]: 12.7 µM
selectivity ratio [3]: 2.1

Structure (SMILES): O=C1C(Cl)=C(Cl)C(=O)c2c(I)cccc21
IC50 (Trypanosoma cruzi [1]): 7.26 µM
CC50 at 24 h [2]: 27.8 µM
selectivity ratio [3]: 3.8

Structure (SMILES): CC(C)(C)C1=CC(=O)C(I)=CC1=O
IC50 (Trypanosoma cruzi [1]): 12.8 µM
CC50 at 24 h [2]: 35.9 µM
selectivity ratio [3]: 2.8

IC50 (Trypanosoma cruzi [1]): 0.85 µM
Structure (SMILES): CC(=O)Oc1cccc2c1C(=O)C(Br)=CC2=O

Structure (SMILES): COC1=C(I)C(=O)C=CC1=O
IC50 (Trypanosoma cruzi [1]): 23.9 µM
CC50 at 24 h [2]: 32.6 µM
selectivity ratio [3]: 1.4

Structure (SMILES): COc1cc2c(c(I)c1OC)C(=O)C=CC2=O
IC50 (Trypanosoma cruzi [1]): 1.62 µM
CC50 at 24 h [2]: 12.2 µM
selectivity ratio [3]: 7.5

Structure (SMILES): COC(=O)c1ccc(I)c2c1C(=O)C=CC2=O
IC50 (Trypanosoma cruzi [1]): 1.61 µM
CC50 at 24 h [2]: 13.9 µM
selectivity ratio [3]: 8.7

Structure (SMILES): COc1c(I)ccc2c1C(=O)C=C(C)C2=O
IC50 (Trypanosoma cruzi [1]): 4.06 µM
CC50 at 24 h [2]: 24.7 µM
selectivity ratio [3]: 6.1

Structure (SMILES): O=C1C(Br)=CC(=O)c2c(I)cccc21
IC50 (Trypanosoma cruzi [1]): 1.38 µM
CC50 at 24 h [2]: 12.2 µM
selectivity ratio [3]: 8.8
Ratio (Trypanosoma cruzi [4]): 4.7

Structure (SMILES): COc1c(I)ccc2c1C(=O)C=CC2=O
IC50 (Trypanosoma cruzi [1]): 1.35 µM
CC50 at 24 h [2]: 13.3 µM
selectivity ratio [3]: 9.8

Structure (SMILES): O=C1C=CC(=O)c2c1ccc(I)c2O
IC50 (Trypanosoma cruzi [1]): 42 µM
CC50 at 24 h [2]: > 100 µM
selectivity ratio [3]: > 4.6

Structure (SMILES): CC1=C(C)C(=O)C(I)=CC1=O
IC50 (Trypanosoma cruzi [1]): 10.1 µM
CC50 at 24 h [2]: 15.4 µM
selectivity ratio [3]: 1.5

Structure (SMILES): O=C1C=CC(=O)C(Br)=C1
IC50 (Trypanosoma cruzi [1]): 21.5 µM
CC50 at 24 h [2]: 34.4 µM
selectivity ratio [3]: 1.6

Structure (SMILES): O=C1C=C(I)C(=O)C(Cl)=C1Cl
IC50 (Trypanosoma cruzi [1]): 27 µM
CC50 at 24 h [2]: > 100 µM
selectivity ratio [3]: > 4.7

Structure (SMILES): O=C1C=C([Se]c2ccccc2)C(=O)c2ccccc21
IC50 (Trypanosoma cruzi [1]): 1.13 µM
CC50 at 24 h [2]: 12.7 µM
selectivity ratio [3]: 11.2

Structure (SMILES): O=C1C=CC(=O)c2c(/C=C/c3ccccc3)cccc21
IC50 (Trypanosoma cruzi [1]): 0.19 µM
CC50 at 24 h [2]: 11.9 µM
selectivity ratio [3]: 62.5

Structure (SMILES): O=C1C=CC(=O)c2c(I)cccc21
IC50 (Trypanosoma cruzi [1]): 0.59 µM
CC50 at 24 h [2]: 11.5 µM
selectivity ratio [3]: 19.5

Structure (SMILES): O=C1C=C([Se]c2ccccc2)C(=O)C=C1[Se]c1ccccc1
IC50 (Trypanosoma cruzi [1]): 83.4 µM
CC50 at 24 h [2]: > 100 µM
selectivity ratio [3]: > 1.2

Structure (SMILES): O=C1C(Br)=C(Br)C(=O)c2c(I)cccc21
IC50 (Trypanosoma cruzi [1]): 2.25 µM
CC50 at 24 h [2]: 11.8 µM
selectivity ratio [3]: 5.3

Structure (SMILES): O=C1C=CC(=O)C(I)=C1
IC50 (Trypanosoma cruzi [1]): 60.6 µM
CC50 at 24 h [2]: 86 µM

Structure (SMILES): O=C1C=CC(=O)c2c1cccc2-c1ccccc1
IC50 (Trypanosoma cruzi [1]): 1.24 µM
CC50 at 24 h [2]: 12.7 µM
selectivity ratio [3]: 10.2
Ratio (Trypanosoma cruzi [4]): 5.2

Structure (SMILES): COc1ccc(I)c2c1C(=O)C=CC2=O
IC50 (Trypanosoma cruzi [1]): 3.54 µM
CC50 at 24 h [2]: 13.6 µM
selectivity ratio [3]: 3.8

IC50 (Trypanosoma cruzi [1]): 1.37 µM
Structure (SMILES): O=C1C=C(Br)C(=O)c2ccccc21 [2-Bromo-1,4-naphthoquinone]

Structure (SMILES): O=C(Cn1ccnc1[N+](=O)[O-])NCc1ccccc1 [BENZNIDAZOLE]
IC50 (Trypanosoma cruzi [1]): 9.68 µM
CC50 at 24 h [2]: > 4000 µM
selectivity ratio [3]: > 413

Structure (SMILES): O=C1C=CC(=O)c2c(O)cccc21 [JUGLONE]
IC50 (Trypanosoma cruzi [1]): 6.51 µM

Structure (SMILES): CC1=CC(=O)c2c(O)cccc2C1=O [PLUMBAGIN]
IC50 (Trypanosoma cruzi [1]): 1.38 µM
